Screening results: PubChem, Sanford-Burnham Center for Chemical Genomics
This is a sample that favours compounds with a hit; in the whole collection about 2.3% have one here.
Scp-1 inhibitor – inhibitors of human Scp-1 phosphatase; hit rate 0.88% among 340,000; Recombinant Scp1, phosphopeptide, malachite green phosphate absorbance; inhibition, % at 20 µM;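 active means inhibition above about 50% at 20 µM, limit read from the data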
Target sequence (Q9GZU7 76-261 limits assumed): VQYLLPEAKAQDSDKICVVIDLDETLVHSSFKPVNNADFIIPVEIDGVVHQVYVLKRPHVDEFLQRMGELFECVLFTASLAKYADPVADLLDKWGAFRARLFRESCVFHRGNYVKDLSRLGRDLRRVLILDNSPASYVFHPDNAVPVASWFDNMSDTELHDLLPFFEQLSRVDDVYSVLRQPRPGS
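Material – SCP-1 phosphatase catalytic domain, residues 76-261 · Buffer or medium – Acidic Tris acetate buffer with magnesium and detergent · Also added – Phospho 17-mer peptide substrate · Compound – single 20 µM dose, 1% DMSO · Times – 45 min room-temperature reaction, 5 min colour, 30 min stabiliser · Technique – Phosphate-binding colour reagent, absorbance read at 630 nm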
DNMT1 block – blocks human DNA methyltransferase DNMT1. P26358. DNMT1 molecular beacon, Hinp1I cleavage, fluorescence. inhibition (reported as % activation of signal), % at 10 µM. hit rate 0.83% among 360,000; in the data active means inhibition above about 50%
NadD inh – blocks S. aureus nicotinate mononucleotide adenylyltransferase | purified NadD enzyme, colorimetric absorbance read-out | inhibition, % at 20 µM | hit rate 0.78% among 360,000; in the data active means inhibition above about 26%
STEP block – inhibitors of human striatal-enriched phosphatase STEP; P54829; recombinant STEP, OMFP fluorogenic substrate, fluorescence; inhibition, % at 20 µM; hit rate 0.25% among 360,000; AID 588621;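 active means inhibition at 20 µM, scaled per plate between control wells, above about 37%, limit read from the data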
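Also added – OMFP at 25 µM · Test system – STEP tyrosine phosphatase · Technique – FITC-channel fluorescence of OMFP product · Schedule – 20 min at room temperature, dark · Evaluation – control-normalized % inhibition with plate pattern correction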
LMPTP inh – LMPTP (human) inhibition | P24666 | recombinant LMPTP-A, OMFP fluorogenic substrate, fluorescence intensity | hit rate 0.22% among 360,000 | inhibition, % at 20 µM;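 active means compounds that cut the enzyme signal by at least half of the control window in the single-dose screen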
Target sequence (P24666 whole entry, looked up): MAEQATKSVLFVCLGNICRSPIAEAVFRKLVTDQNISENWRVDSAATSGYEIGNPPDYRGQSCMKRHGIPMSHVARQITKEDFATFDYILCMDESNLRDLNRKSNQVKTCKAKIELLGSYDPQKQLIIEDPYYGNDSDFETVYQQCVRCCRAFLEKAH
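Test system: LMPTP-A phosphatase enzyme. Amount: LMPTP-A at 0.625 nM final in the reaction. Reagent: OMFP substrate, 400 µM final. Times: 50 min at room temperature. Signal: endpoint fluorescence intensity from OMFP dephosphorylation. Read-out basis: % inhibition. Benchmarks: no-enzyme and uninhibited controls.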
SUMO1 PPI mod – modulators of human SUMO1-mediated protein-protein interactions | SUMO1 binding to a labelled peptide, TR-FRET, 1 h | inhibition, % at 20 µM | AID 602429 | hit rate 0.33% among 360,000 | P63165; in the data active means inhibition above about 37%
Target sequence (P63165 whole entry, looked up): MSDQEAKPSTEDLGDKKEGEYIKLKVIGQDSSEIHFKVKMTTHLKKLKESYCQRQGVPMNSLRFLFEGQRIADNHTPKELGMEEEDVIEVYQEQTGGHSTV
DNMT1 interf DR – counter-screen for DNMT1 inhibitors: spectral interference, dose response | IC50, µM | molecular beacon fluorescence | 200 tested, under 10 active | shares compounds with DNMT1 block | AID 602382; call rule not given here
DNMT1 confirm – DNMT1 inhibition confirmation, single concentration; shares compounds with DNMT1 block; DNMT1 molecular beacon HinP1I cleavage, fluorescence; inhibition, % at 10 µM; hit rate 8% among 2,300; AID 602385;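 active means average inhibition of at least 30% in the single-concentration confirmation test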
DNMT1 interf – counter-screen for DNMT1 inhibitors: spectral interference. activation (fluorescence interference), % at 10 µM. AID 602387. hit rate 1% among 2,300. shares compounds with DNMT1 block. DNMT1 molecular beacon spectral interference counterscreen, fluorescence 485/520;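 active means activation of at least 30% at 10 µM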;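 further: DNMT1 catalytic domain with a HinP1I cleavage step and a FAM/dabcyl DNA beacon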
A number is an active result; 0 = inactive; - = no result shown.

SMILES | Scp-1 inhibitor | DNMT1 block | NadD inh | STEP block | LMPTP inh | SUMO1 PPI mod | DNMT1 confirm | DNMT1 interf | others
N/C(CSc1ccc(Cl)cc1)=N\S(=O)(=O)c1ccc(Cl)cc1 | 0 | 73 | 0 | 0 | 0 | 0 | 0 | 0
Cc1cc(C(=O)COC(=O)C2=COCCO2)c(C)n1-c1cccc(F)c1 | 0 | 0 | 0 | 0 | 0 | 0 | - | -
Cc1ccc(N(C(=O)CCl)C(C(=O)NC2CCCCC2)c2cccnc2)cc1C (configuration not stated) | 0 | - | - | - | - | - | - | -
O=C(N/N=C/c1cc(Br)c(O)c(Br)c1)c1cccc(C(F)(F)F)c1 | 0 | 73.6 | 0 | 0 | 0 | 0 | 0 | 0
Cc1ccc(NC2=C/C(=N\S(=O)(=O)c3cccs3)c3ccccc3C2=O)c(C)c1 | 0 | 0 | 0 | 0 | 0 | 0 | - | -
COc1ccc(NC(=O)CCCC(=O)OCC(F)(F)C(F)F)cc1 | 0 | 75 | 0 | 0 | 0 | 0 | 0 | 0
Cn1c(NC2CCCCC2)cc(=O)n(C)c1=O | 0 | 0 | 0 | 0 | 0 | 0 | - | -
Cc1ccc(NC(=O)NC(=O)N(C(C)C)S(=O)(=O)c2ccc(C)cc2)cc1 | 0 | 0 | 0 | 0 | 0 | 0 | - | -
O=C(O)C1=CCC=CC1C(=O)O (configuration not stated) | - | 99 | 0 | 0 | 0 | 69 | 0 | 0
C[C@@H]1O[C@@H](OC[C@H]2O[C@@H](Oc3cc(O)c4c(=O)cc(-c5ccc(O)c(O)c5)oc4c3)[C@H](O)[C@@H](O)[C@@H]2O)[C@H](O)[C@H](O)[C@H]1O | 0 | 0 | 0 | 0 | 0 | 0 | - | -
CCOC(=O)c1[nH]c2c(c1C)C(=O)CC(c1ccco1)C2 (configuration not stated) | 63.8 | 51.2 | 0 | 0 | 0 | 0 | 0 | 0
CCCS(=O)(=O)NC(=O)C1(C)CCN(C(=O)c2ccc3ccccc3n2)C1 (configuration not stated) | - | 0 | 0 | 0 | 0 | 0 | - | -
COc1ccc(N(C(=O)Cn2nnc(-c3ccc(Cl)cc3)n2)C(C(=O)NCC2CCCO2)c2ccc(C)cc2)cc1 (configuration not stated) | 0 | 55.0 | 0 | 0 | 0 | 0 | 0 | 0
C=CCn1c(SCC(=O)NC2CCCC2)nc2ccccc21 | - | 70 | 0 | 0 | 0 | 0 | 0 | 0
C(=N\C(/N=C/c1ccco1)c1ccco1)/c1ccco1 | 0 | 71.2 | 0 | 0 | 0 | 0 | 0 | 0
COc1ccc(C)cc1NC(=O)CN(Cc1nnc(-c2ccc(Cl)cc2)o1)C1CCCC1 | 0 | 59 | 0 | 0 | 0 | 0 | 0 | 0
CCOC(=O)N1CCN(C(=O)c2ccc(Cn3c(=S)[nH]c4cc(C(=O)OC)ccc4c3=O)cc2)CC1 | 0 | 0 | 0 | 0 | 0 | 0 | - | -
O=C(N=Nc1c(O)[nH]c2ccc(Br)cc12)c1cc(-c2cccs2)nc2ccccc12 | 0 | 65 | 44 | 0 | 0 | 0 | 0 | 0
COc1ccc(Cn2c(-c3ccccc3)nc3c(c(=O)c4ccccc4n3C)c2=O)cc1 | 0 | 0 | 0 | 0 | 0 | 0 | - | -
N#Cc1c(-c2ccccc2)c(C#N)c2nc3ccccc3n2c1N | 0 | 0 | 0 | 0 | 0 | 0 | - | -
COc1ccc(C(=S)N2CCOCC2)cc1OS(=O)(=O)c1ccc(Br)cc1 | 0 | 0 | 0 | 0 | 0 | 0 | - | -
COc1ccc(/C=N/n2cnc3c([nH]c4ccc(C)cc43)c2=O)cc1CN1CCCC1 | 0 | 0 | 0 | 0 | 0 | 0 | - | -
CC1(C)CC(=O)C(C(=O)/C=C/c2ccco2)C(=O)C1 | 0 | 0 | 0 | 0 | 0 | 0 | - | -
CCOCCCn1c(C)nc2c[n+](CC(=O)c3ccc4ccccc4c3)cc(Br)c21 | 0 | 0 | 0 | 0 | 0 | 0 | - | -
Cc1cc2nc(C3CCCCC3)c(Cc3ccccc3)n2c(C)c1Br | - | 0 | 0 | 0 | 0 | 0 | - | -
SMILES | Scp-1 inhibitor | DNMT1 block | NadD inh | STEP block | LMPTP inh | SUMO1 PPI mod | DNMT1 confirm | DNMT1 interf | others
O=C(O)CN1C(=O)/C(=C\c2cc(Br)ccc2OCc2ccccc2Cl)SC1=S | 0 | 65 | 0 | 0 | 0 | 0 | 71 | 0 | DNMT1 interf DR=0
COc1ccc(-n2nc(C(=O)Nc3ccc(OC)c(OC)c3)c3c4ccccc4n(C)c3c2=O)cc1 | 0 | 60 | 0 | 0 | 0 | 0 | 0 | 0
O=C(c1cccc(-n2cccc2)c1)N1CCN(S(=O)(=O)c2ccccc2)CC1 | - | 96.8 | 0 | 0 | 0 | 75.8 | 0 | 0
Cn1nc(CC(=O)NC2CCCCCCCCCCC2)c2ccccc2c1=O | 0 | 69.1 | 0 | 0 | 0 | 0 | 0 | 0
COc1ccc(C(=O)OCC(=O)Nc2ncc([N+](=O)[O-])s2)cc1OC | 51 | 99 | 0 | 0 | 0 | 0 | 86 | 0 | DNMT1 interf DR=0
O=C(O)c1cccc(-c2noc(-c3cccc(Cl)c3)n2)c1 | 0 | 83 | 0 | 0 | 0 | 0 | 0 | 0
Cc1cc(C)n(-c2ccc(C(=O)O)cc2)n1 | 0 | 0 | 0 | 0 | 0 | 0 | - | -
COc1ccc(Cc2nc3ccc(C(=O)NCCSC)cc3o2)cc1 | 0 | 55 | 0 | 0 | 0 | 0 | 0 | 0
COc1ccccc1-n1c(SCC(=O)NCc2ccc3c(c2)OCO3)nc2cc([N+](=O)[O-])ccc21 | 0 | 90 | 0 | 0 | 0 | 0 | 0 | 0
CCOC(=O)c1c(NC(C)=O)sc2c(OCC(O)CN(CC)CC)c(Br)ccc12 (configuration not stated) | 0 | 76 | 0 | 0 | 0 | 0 | 0 | 0
CCOc1cccc(C(=O)Nc2ccc(NC(=O)c3ccccc3)c(C)c2)c1 | 0 | 0 | 0 | 0 | 0 | 0 | - | -
COc1ccccc1NC(=O)C(=O)NCCCN1CCCC1=O | 0 | 0 | 0 | 0 | 0 | 0 | - | -
CC(C)(C)c1ccc(-c2csc(NC(=O)CN3C(=O)NC4(CCCCC4)C3=O)n2)cc1 | 0 | 53.6 | 0 | 0 | 0 | 0 | 0 | 0
COC1=CC(=O)OC(c2ccccc2)C1 (configuration not stated) | - | - | - | - | 0 | 0 | - | -
O=C(O)C1C=CCC(C(=O)O)C1 (configuration not stated) | - | 98 | 0 | 0 | 0 | 0 | 0 | 0
CC(=O)NCCC(=O)Nc1cccc(S(=O)(=O)N(C)c2ccccc2)c1 | 0 | 55.9 | 0 | 0 | 0 | 0 | 0 | 0
O=C1C(Cl)=C(N2CCCC2)C(=O)N1c1ccc(F)cc1 | 0 | 71.8 | 0 | 0 | 0 | 0 | 0 | 0
CC(C)(C)NC(=O)CCN(/N=C/c1ccc([N+](=O)[O-])o1)C1=NS(=O)(=O)c2ccccc21 | 0 | 0 | 0 | 0 | 0 | 0 | - | -
